Env fusion inh – inhibitors of HIV-1 Env-driven cell-cell fusion, primary screen, HeLa-JRFL effector, CEM21 target cells, luciferase; inhibition, % at 12.3 µM; 360,000 compounds, 1.1% hits; AID 651610, 2012;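 active means mean replicate inhibition score of at least 50 and every replicate individually at or above 50; inconclusive means only one of the two criteria met; inactive means mean below 50 and not all replicates reaching 50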;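 further: 0% = plate neutral controls and 100% = maraviroc near 300 nM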
Rtt109 HAT inh – inhibitors of C. albicans Rtt109/Vps75 HAT, primary screen, biochemical, ThioGlo CoA-SH fluorescence, plate reader | Histone acetyltransferase RTT109 (Candida albicans (strain SC5314 / ATCC MYA-2876)), … | 330,000 compounds, 0.16% hits | inhibition, % at 34.9 µM | AID 540336, 2011 | purified Rtt109/Vps75, 4 h;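 active means inhibition of at least 50% in every replicate; inconclusive means best replicate reaches 50% inhibition but some replicates fall short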
SR-BI uptake up – activators of SR-BI mediated DiI-HDL uptake, primary screen, ldlA[mSR-BI] CHO cells, DiI fluorescence; 3 h; 100 = double the neutral-control signal; AID 504775, 2011; activation, % at 12.5 µM; 320,000 compounds, 0.096% hits;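 active means mean replicate activation of at least 60% and every replicate at or above 60%; inconclusive means mean or all-replicate condition met, but not both; inactive means mean below 60% and not all replicates reaching 60%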;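 further: 0% = median plate neutral-control signal and 100% = twice that signal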
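Assay system: LDL receptor-deficient CHO ldlA cells overexpressing murine SR-BI / Medium: BSA-supplemented, HEPES-buffered Ham's F12, pH 7.4 / Probe or stimulus: DiI-labelled HDL at 10 µg/mL final / Timing: compound with DiI-HDL co-incubation, 3 h at 37 °C / Technique: bottom-read cell fluorescence after medium removal, ex 550/em 595 nm / Measure: HDL uptake via cellular fluorescence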
SR-BI HDL uptake – inhibitors of SR-BI mediated HDL lipid uptake, primary screen, ldlA[mSR-BI] cells, fluorescence, single point. Scavenger receptor class B member 1 (Mus musculus), Q61009. ldlA[mSR-BI] CHO cells, DiI-HDL uptake fluorescence, 3 h. inhibition, % at 12.5 µM. 320,000 compounds, 0.96% hits. AID 488896, 2010;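 active means mean replicate inhibition of at least 70% and a set share of replicates each scoring 70 or more; inconclusive means meets just one of the two criteria; inactive means fails both criteria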;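 further: 0% = median of neutral control wells and 100% = median of positive control wells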
Target sequence (Q61009 whole entry, looked up): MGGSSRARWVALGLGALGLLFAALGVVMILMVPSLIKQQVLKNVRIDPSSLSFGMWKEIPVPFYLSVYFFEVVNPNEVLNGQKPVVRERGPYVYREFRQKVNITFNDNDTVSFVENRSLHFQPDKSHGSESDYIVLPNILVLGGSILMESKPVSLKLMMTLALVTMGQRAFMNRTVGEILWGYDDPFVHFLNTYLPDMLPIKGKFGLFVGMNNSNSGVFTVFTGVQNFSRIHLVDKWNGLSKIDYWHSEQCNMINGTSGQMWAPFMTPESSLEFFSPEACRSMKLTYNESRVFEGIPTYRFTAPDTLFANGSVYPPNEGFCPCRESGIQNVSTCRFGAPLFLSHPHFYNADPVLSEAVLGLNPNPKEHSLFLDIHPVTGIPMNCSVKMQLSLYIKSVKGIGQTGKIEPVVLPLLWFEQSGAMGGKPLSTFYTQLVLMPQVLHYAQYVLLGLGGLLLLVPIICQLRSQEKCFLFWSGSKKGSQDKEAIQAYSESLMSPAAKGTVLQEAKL
PglD inh – C. jejuni PglD acetyltransferase inhibitors, primary screen, biochemical, DTNB colorimetric, single point; purified PglD enzyme, DTNB colorimetric CoA detection; inhibition, % at 12.5 µM; 360,000 compounds, 0.098% hits; AID 602405, 2012; in the data active means inhibition above about 16%, passing the limit was not always enough; inconclusive means no clear call, values can overlap the other calls
N-glyco inh – increase of ERlucT glycosylation luciferase signal, primary screen, N-linked glycosylation inhibitor project, D54 ERlucT cells, luminescence, set 2 | D54 ERlucT glycosylation luciferase reporter, 24 h; percent of 100 nM tunicamycin response | reporter increase, % at 12.5 µM | 360,000 compounds, 0.23% hits | AID 588692, 2011;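 active means mean luciferase reporter signal, scaled so untreated is 0 and the glycosylation-blocking control 100, at or above a set limit in every replicate; inconclusive means mean reaches the limit but not every replicate does; inactive means mean below the limit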;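 further: luciferase carries N-glycosylation sites so blocking glycosylation raises the light; 0% = median of neutral control wells and 100% = median of 100 nM tunicamycin wells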
* = called active by the depositor; ? = inconclusive; / = no result given; [ ] = another dose, or the depositor's remark. Rows were chosen to be rich in hits. Some 1.9% of all compounds tested hit in one or more screens of this group.

SMILES	Env fusion inh	Rtt109 HAT inh	SR-BI uptake up	SR-BI HDL uptake	PglD inh	N-glyco inh
CN(C[C@@H]1[C@H](c2ccccc2)[C@H](CO)N1Cc1ccccn1)S(C)(=O)=O	/	/	/	/	2	/
O=C(C[C@@H]1CC[C@@H]2[C@H](COC[C@H](O)CN2C(=O)Nc2cccc(F)c2)O1)NCc1ccccc1Cl	/	/	/	/	1	/
O=C(Nc1ncccc1O)c1ccc(S(=O)(=O)Nc2ccccc2)cc1	/	2	12	-12	-5	129*
C[C@@H]1CN([C@H](C)CO)S(=O)(=O)c2ccc(-c3ccccc3)cc2O[C@@H]1CN(C)C(=O)C1CCCCC1	35[16.7 µM]	/	/	/	-1	/
O=C(/C=C/c1c[nH]c2ccccc12)c1cccc2ccccc12	-5	3	-21	52	-3	30*
COc1ccc(Cl)cc1NC(=O)CN(C)CC(=O)Nc1ccccc1-c1ccccc1	63*	-28	-5	5	-2	2
COc1cc(C(=O)N/N=C(\C)c2ccc3c(c2)OCO3)cc(OC)c1OC	-325	3	-3	3	/	34*
CC1CCN(Cc2c(C(=O)N/N=C/c3cc(Br)ccc3O)nnn2-c2nonc2N)CC1	60*	-3	-103	103*	4	-6
Cc1noc(C)c1S(=O)(=O)Nc1ccc2c(c1)CC(=O)N([C@@H](C)CO)C[C@H](C)[C@H](CN(C)S(=O)(=O)c1ccc(F)cc1)O2	-26[16.7 µM]	/	/	/	0	/
COc1ccc(CN2CCc3ccc(NC(=O)CCc4ccccc4OC)cc3C2)c(O)c1	9	2	-72	72*	-1	-4
Cc1[nH]n(-c2ccccc2)c(=O)c1C=Nc1cccc2cccnc12	57*	4	-24	24	/	3
COC(=O)C1=C(C)N(C)C(=NCc2ccc3c(c2)OCO3)NC1c1ccc(C(F)(F)F)cc1 (stereo not given)	57*	/	/	/	/	/
CC(=O)Nc1ccc(S(=O)(=O)N2CCC(C(=O)c3ccc(Cl)cc3)CC2)cc1	56*	17	10	-10	2	-4
Cc1nc2ccccc2cc1OCc1ccc(Cl)cc1	27	5	-17	17	3	-4
C[C@H](CO)N1C[C@H](C)[C@H](CN(C)CC2CCCCC2)Oc2ccc(NS(=O)(=O)c3cn(C)cn3)cc2C1=O	-2[16.7 µM]	/	/	/	-4	/
COc1ccc(-c2cn(CC(=O)N3CCN(C)CC3)nn2)cc1OC	-4[16.7 µM]	/	/	/	2	/
N#C/C(=C\Nc1ccc2cn[nH]c2c1)c1nc(-c2ccc(Cl)cc2)cs1	-26	3	-72	?	/	-8
Cc1ccc(C(=O)C[n+]2cc(-c3ccc(C)cc3)n3c2CCCCC3)cc1	68*	?	6	-6	2	1
COc1ccc(CCNc2ccc(C(CC(N)=O)NC(=O)c3ccc(Br)cc3)cc2[N+](=O)[O-])cc1 (stereo not given)	10	-2	14	-14	-2	1
Cc1cc(S(=O)(=O)NC[C@H]2O[C@@H](n3cnc4c(N)ncnc43)[C@H](O)[C@@H]2O)c(C)s1	23	16	1	-1	-1	1
O=C(N/N=C/c1cc(Br)ccc1O)C(=O)Nc1ccccc1OC(F)(F)C(F)F	-49	7	-129	129*	-4	-8
Cc1cc(N(C)C(=O)c2ccc3c(c2)S(=O)(=O)c2cc(Cl)ccc2C3=O)c(C(F)(F)F)o1	0	2	-74	74*	-5	5
COc1ccc(N2CCN(C(=O)Cc3ccc(-n4c(=O)[nH]c5ccccc5c4=O)cc3)CC2)cc1	25	-6	-18	18	0	-3
COCCn1c(SCC(=O)NC(=O)NC(C)(C)C)nc2ccccc21	123*	-15	0	0	-4	1
Cc1cccc(OCC(=O)Nc2ccc3c(c2)nc(CCN2CCN(c4ccccn4)CC2)n3C)c1	13	15	-73	73*	-5	-5
